Converted amounts (≈) assume the structure as drawn.
Experiments:
Type in all cases: functional
[1] = test system: Mycobacterium tuberculosis; experiment: Antimicrobial activity against Mycobacterium tuberculosis H37Rv incubated for 48 hrs by microdilution broth method
Moraxella catarrhalis [2] = experiment: Antimicrobial activity against Moraxella catarrhalis clinical isolates incubated for 48 hrs by microdilution broth method
In short: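 Stocks in DMSO were diluted at least 10-fold into Mueller-Hinton broth, then 2-fold serially diluted in MH from 500 to 15.6 μg/ml. Bacteria were added, with DMSO-only dilution controls, and incubated at 37 °C for 48 h. Growth was scored at 24 and 48 h. MIC was the lowest concentration with no growth. Run in quadruplicate.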

Moraxella catarrhalis [3] = experiment: Bactericidal activity against Moraxella catarrhalis clinical isolates incubated for 48 hrs by microdilution broth method and standard plating method
In short: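 Broth microdilution in Mueller-Hinton broth, 2-fold series from 500 to 15.6 μg/ml, with DMSO-only controls, 37 °C for 48 h. Wells showing no growth were plated (10 μL) on MH agar. MBC was the lowest concentration giving no growth on plating. Run in quadruplicate.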

| Compound | MIC [1] | MIC (Moraxella catarrhalis [2]) | MBC (Moraxella catarrhalis [3]) |
| --- | --- | --- | --- |
| O=C1CCN1C(=O)NCc1ccccc1 | > 100 µg/mL | > 100 µg/mL | – |
| O=C1CC(Sc2ccccc2)N1 (racemic) | 25 µg/mL (≈ 139 µM) | > 200 µg/mL | – |
| O=C1CC(Sc2ccccc2F)N1 (racemic) | 25 µg/mL (≈ 127 µM) | 200 µg/mL (≈ 1010 µM) | – |
| O=C1CC(Sc2cccc(F)c2)N1 (racemic) | 100 µg/mL (≈ 507 µM) | > 200 µg/mL | – |
| O=C1CC(Sc2ccc(F)cc2)N1 (racemic) | > 100 µg/mL | > 200 µg/mL | – |
| O=C1CC(Sc2cccc(C(F)(F)F)c2)N1 (racemic) | 6.25 µg/mL (≈ 25.3 µM) | 200 µg/mL (≈ 809 µM) | – |
| C=CCSC1CC(=O)N1 (racemic) | > 200 µg/mL | > 200 µg/mL | – |
| O=C1CC(Sc2ccc([N+](=O)[O-])cc2)N1C(=O)NCc1ccccc1 (racemic) | 25 µg/mL (≈ 70 µM) | 3.12 µg/mL (≈ 8.74 µM) | 25 µg/mL (≈ 70 µM) |
| O=C1CC(Sc2ccccc2C(F)(F)F)N1C(=O)NCc1ccccc1 (racemic) | 125 µg/mL (≈ 329 µM) | 25 µg/mL (≈ 65.7 µM) | 25 µg/mL (≈ 65.7 µM) |
| COc1ccccc1SC1CC(=O)N1C(=O)NCc1ccccc1 (racemic) | 125 µg/mL (≈ 365 µM) | 200 µg/mL (≈ 584 µM) | 200 µg/mL (≈ 584 µM) |
| COc1cccc(SC2CC(=O)N2C(=O)NCc2ccccc2)c1 (racemic) | 100 µg/mL (≈ 292 µM) | 200 µg/mL (≈ 584 µM) | 200 µg/mL (≈ 584 µM) |
| COc1ccc(SC2CC(=O)N2C(=O)NCc2ccccc2)cc1 (racemic) | 125 µg/mL (≈ 365 µM) | 200 µg/mL (≈ 584 µM) | 200 µg/mL (≈ 584 µM) |
| COc1ccc(OC)c(SC2CC(=O)N2C(=O)NCc2ccccc2)c1 (racemic) | 50 µg/mL (≈ 134 µM) | 100 µg/mL (≈ 268 µM) | 200 µg/mL (≈ 537 µM) |
| COc1ccc(SC2CC(=O)N2C(=O)NCc2ccccc2)cc1OC (racemic) | 250 µg/mL (≈ 671 µM) | 200 µg/mL (≈ 537 µM) | > 200 µg/mL |
| O=C1CC(Sc2cccs2)N1C(=O)NCc1ccccc1 (racemic) | 6.25 µg/mL (≈ 19.6 µM) | 50 µg/mL (≈ 157 µM) | 100 µg/mL (≈ 314 µM) |
| CSc1ccc(SC2CC(=O)N2C(=O)NCc2ccccc2)cc1 (racemic) | > 100 µg/mL | – | – |

| Compound | MIC [1] | MIC (Moraxella catarrhalis [2]) | MBC (Moraxella catarrhalis [3]) |
| --- | --- | --- | --- |
| O=C1CC(Sc2cccc3ccccc23)N1C(=O)NCc1ccccc1 (racemic) | > 100 µg/mL | 200 µg/mL (≈ 552 µM) | > 200 µg/mL |
| O=C1CC(Oc2ccc([N+](=O)[O-])cc2)N1C(=O)NCc1ccccc1 (racemic) | 250 µg/mL (≈ 732 µM) | 6.25 µg/mL (≈ 18.3 µM) | 6.25 µg/mL (≈ 18.3 µM) |
| O=C1CC(Oc2ccc(C(F)(F)F)cc2)N1C(=O)NCc1ccccc1 (racemic) | 125 µg/mL (≈ 343 µM) | 50 µg/mL (≈ 137 µM) | > 200 µg/mL |
| O=C1CC([Se]c2ccccc2)N1C(=O)NCc1ccccc1 (racemic) | 25 µg/mL (≈ 69.6 µM) | 50 µg/mL (≈ 139 µM) | 50 µg/mL (≈ 139 µM) |
| C#CCCCC(=O)N1C(=O)CC1Sc1ccccc1 (racemic) | 45 µg/mL (≈ 165 µM) | 100 µg/mL (≈ 366 µM) | 100 µg/mL (≈ 366 µM) |
| O=C1CC(Sc2ccccc2)N1C(=O)NC(c1ccccc1)c1ccccc1 (racemic) | 50 µg/mL (≈ 129 µM) | – | – |
| O=C1CC(Sc2ccccc2)N1C(=O)NC1c2ccccc2-c2ccccc21 (racemic) | > 100 µg/mL | – | – |
| O=C1CC(Sc2ccccc2)N1C(=O)Nc1cccc2ccccc12 (racemic) | 25 µg/mL (≈ 71.8 µM) | – | – |
| O=C1CC(Sc2ccc(F)cc2)N1C(=O)NC(c1ccccc1)c1ccccc1 (racemic) | > 100 µg/mL | > 200 µg/mL | > 200 µg/mL |
| O=C1CC(Sc2ccc(F)cc2)N1C(=O)NCC(c1ccccc1)c1ccccc1 (racemic) | > 100 µg/mL | > 200 µg/mL | > 200 µg/mL |
| CCNC(=O)N1C(=O)CC1Sc1ccc(F)cc1F (racemic) | > 100 µg/mL | – | – |
| CC(NC(=O)N1C(=O)CC1Sc1ccccc1)c1cccc2ccccc12 (racemic) | > 100 µg/mL | > 200 µg/mL | > 200 µg/mL |
| O=C1CC(Sc2ccc(F)cc2F)N1C(=O)NCc1ccccc1F (racemic) | 50 µg/mL (≈ 136 µM) | – | – |
| COc1ccccc1CNC(=O)N1C(=O)CC1Sc1ccc(F)cc1F (racemic) | ≥ 100 µg/mL | – | – |
| O=C1CC(Sc2ccc(F)cc2F)N1C(=O)Nc1ccccc1F (racemic) | 25 µg/mL (≈ 71 µM) | – | – |
| O=C1CC(Sc2ccc(F)cc2Cl)N1C(=O)NC(c1ccccc1)c1ccccc1 (racemic) | 50 µg/mL (≈ 113 µM) | > 200 µg/mL | > 200 µg/mL |

From ChEMBL document CHEMBL3392996, “Non-transpeptidase binding arylthioether β-lactams active against Mycobacterium tuberculosis and Moraxella catarrhalis” (2015)
